This is a sample that favours compounds with a hit; in the whole collection about 3.7% have one here.
KCNQ1 block: blocks the human KCNQ1 potassium channel. B-score at 10 µM. 310,000 tested, 1.3% active. CHO-K1 KCNQ1, FluxOR thallium flux fluorescence; stronger effect = higher value. P51787;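 active = compounds whose thallium flux B-score, printed positive for inhibition, exceeds three library SD while starting fluorescence stays within three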;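 also: channel opened by potassium depolarization with thallium stimulus after 20 min compound exposure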
Target sequence (P51787 whole entry, looked up): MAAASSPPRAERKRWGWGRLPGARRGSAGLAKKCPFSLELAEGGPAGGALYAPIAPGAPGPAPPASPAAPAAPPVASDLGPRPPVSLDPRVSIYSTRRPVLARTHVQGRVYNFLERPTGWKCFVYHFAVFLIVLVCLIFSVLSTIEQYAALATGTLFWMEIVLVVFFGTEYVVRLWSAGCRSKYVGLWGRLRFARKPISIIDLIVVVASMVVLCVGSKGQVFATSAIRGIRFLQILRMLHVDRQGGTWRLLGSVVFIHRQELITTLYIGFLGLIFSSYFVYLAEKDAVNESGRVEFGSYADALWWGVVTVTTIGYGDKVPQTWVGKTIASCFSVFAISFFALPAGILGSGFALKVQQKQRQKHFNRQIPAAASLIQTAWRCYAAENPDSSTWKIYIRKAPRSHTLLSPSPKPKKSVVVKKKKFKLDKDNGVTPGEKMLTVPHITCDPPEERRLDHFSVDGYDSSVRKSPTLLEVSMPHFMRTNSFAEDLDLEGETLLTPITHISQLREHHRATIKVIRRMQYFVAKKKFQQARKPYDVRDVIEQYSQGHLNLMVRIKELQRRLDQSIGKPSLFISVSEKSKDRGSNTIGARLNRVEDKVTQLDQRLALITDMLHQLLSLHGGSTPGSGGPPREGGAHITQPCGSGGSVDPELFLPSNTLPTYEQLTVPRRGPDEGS
Kir21 block: Kir2.1 (mouse) channel inhibition; P35561; HEK293-Kir2.1, FluxOR thallium flux fluorescence; stronger effect = lower value; B-score at 10 µM; 310,000 tested, 0.85% active; AID 1672;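 active = fluorescence ratio B-score at or below minus 3 SD of library scores, with starting-brightness B-score within 2 SD, cut at about -4.2 in these data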;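 also: channel flux triggered by added potassium and thallium sulfate stimulus; B-score of peak minus minimum fluorescence over baseline after thallium stimulus; more negative B-score means stronger Kir2.1 block with less thallium influx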
hERG rescue: shields human hERG channel from block by proarrhythmic agents. Q12809. 310,000 tested, 0.51% active. CHO-hERG, FluxOR thallium flux, dofetilide IC70 present. activation (rescue from dofetilide block), less the hit threshold, % at 10 µM;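 active = activation above the mean of controls blocked by dofetilide plus 5 SD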;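 also: thallium influx through hERG after potassium depolarization seen as dye fluorescence rise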
KCNK3 block: human KCNK3 channel inhibition, primary screen. CHO-KCNK3 thallium flux, FluxOR fluorescence; stronger effect = lower value. B-score at 10 µM. 340,000 tested, 0.84% active. AID 602410;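 active = B-score under library mean minus 4 SD, starting fluorescence ratio at most library mean plus 5 SD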;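 also: more negative B-score means stronger inhibition of thallium flux through KCNK3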
KCNK9 block: blocks the human KCNK9 two-pore domain potassium channel | 310,000 tested, 1.2% active | HEK293 KCNK9, FluxOR thallium flux fluorescence; stronger effect = lower value | Q9NPC2 | B-score at 10 µM;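 active = ratio B-score over 3 SD below the library mean, with starting fluorescence within 5 SD of its mean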;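 also: negative B-score means less thallium flux so channel inhibition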
KCNQ1 pot: potentiators or activators of human KCNQ1 potassium channel | P51787 | 310,000 tested, 0.35% active | AID 2648 | CHO-K1 KCNQ1, thallium flux FluxOR fluorescence; stronger effect = higher value | B-score at 10 µM;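 active = fluorescence ratio B-score, a plate-corrected score, at least three library SD, with initial intensity B-score within 5 SD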
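Medium – assay buffer, equal DMSO in all wells · Material – CHO-K1 cell line with stable KCNQ1 potassium channel expression · Signal – kinetic FluxOR thallium fluorescence, 10-s 1-Hz baseline, 110-s post-stimulus read · Compound – single concentration per compound, DMSO matched to controls · Schedule – 37 °C overnight plating, 90-min dark dye load, 20-min compound pretreatment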
KCNK9 inh conf: confirmation of human KCNK9 potassium channel inhibitors; HEK293 KCNK9 cells, FluxOR thallium flux fluorescence; 4,900 tested, 43% active; shares compounds with KCNK9 block; inhibition, % at 10 µM;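 active = thallium signal inhibited by more than 5 SD of the compound-free buffer control wells, on both duplicate plates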;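 also: 0% = assay buffer control wells without compound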
Kir21 sel: selectivity of KCNK9 modulators against mouse Kir2.1; shares compounds with KCNK9 block; Kir2.1 cells, FluxOR thallium flux fluorescence; inhibition, % at 10 µM; 4,900 tested, 4% active; AID 492993;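 active = thallium signal drop more than 5 SD beyond the mean of the no-compound control wells, seen in both duplicate plates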;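 also: signal is fluorescence rise after thallium addition divided by baseline fluorescence; plate controls were assay buffer only for no effect and full block by chlorpromazine control for full effect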
KCNK9 uninduced: second counter-screen for KCNK9 modulators: effect in non-induced cells; shares compounds with KCNK9 block; non-induced KCNK9-HEK293, FluxOR thallium flux; inhibition, % at 10 µM; 4,900 tested, 40% active; AID 492997;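 active = thallium signal drop beyond 5 SD of the untreated control mean, on both duplicate plates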;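 also: plate controls were buffer only IC0 wells for no effect and SID17386958 at its maximal inhibitory level for full effect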
* = called active by the depositor; i = inactive; nt = not tested or not shown.

SMILES	KCNQ1 block	Kir21 block	hERG rescue	KCNK3 block	KCNK9 block	KCNQ1 pot	KCNK9 inh conf	Kir21 sel	KCNK9 uninduced
COc1ccc(-c2cn(-c3ccc(C)cc3)c(=O)n2CC(=O)Nc2ccc(OC)cc2OC)cc1	i	-0.03	-13	i	i	i	i	i	i
Cc1ccc2c(Cl)c(C)c(N3CCCCC3)nc2n1	i	-1.2	-6	i	i	i	i	i	i
Cc1ccc(C(=O)Nc2ccc(Cc3ccncc3)cc2)cc1[N+](=O)[O-]	i	-1.8	-8	i	i	i	i	i	i
CCC(c1nnnn1C(C)(C)C)N1CCN(c2cc(Cl)ccc2C)CC1 (stereo not drawn)	i	2.4	-5	-8.9*	-9.9*	i	49%*	i	47%*
Cc1ccc(C)c(NC(=S)N/N=C2\CCc3ccccc32)c1	i	-0.68	-8	i	i	i	nt	nt	nt
CC1=C(C(=O)Nc2ccccc2C)C(c2ccc(C)o2)N2C(=O)CSC2=N1 (stereo not drawn)	i	-0.36	-6	i	-8.3*	i	38%*	i	51%*
CCOc1ccc(Nc2ccc(N)c(S(=O)(=O)O)c2)cc1	nt	nt	nt	i	nt	nt	nt	nt	nt
Cc1ccc(C)n1-n1cnc2sc3c(c2c1=O)CCC3	i	-0.5	-6	i	i	i	nt	nt	nt
CCCCC(=O)NCCc1cc2c(OC)ccc(OC)c2[nH]c1=O	i	-1.1	-10	i	i	i	i	i	i
CCOC(=O)N1CCN(C(=O)c2ccc(Cn3c(=S)[nH]c4ccc(Br)cc4c3=O)cc2)CC1	i	1.6	-18	i	i	i	nt	nt	nt
Cc1ccc(NC(=O)Cc2ccc(-c3ccccc3)cc2)nc1	i	0.99	-3	i	i	i	nt	nt	nt
Cc1ccc(CN2C(=O)CSC(C)C2=O)cc1 (stereo not drawn)	i	-2	-4	i	i	i	nt	nt	nt
N#CC1(Cc2ccc([N+](=O)[O-])cc2)c2ccccc2C=CN1C(=O)c1ccccc1 (stereo not drawn)	i	0.42	-4	i	-12*	i	32%*	i	34%*
CN(C)S(=O)(=O)N(CC(=O)Nc1ccc(S(=O)(=O)N2CCCC2)cc1)c1ccccc1	i	0.05	-10	i	i	i	nt	nt	nt
CN(C(=O)CS(=O)(=O)c1cn(CC(=O)N2CCCCC2)c2ccccc12)c1ccccc1	i	-0.79	-9	i	i	i	nt	nt	nt
COc1ccc(C)cc1NC(=O)COC(=O)c1ccccc1SCC(=O)N1CCCC1	i	0.29	-8	i	i	i	nt	nt	nt
Cc1cc(=O)c2c(o1)C(=O)c1occc1C2=O	nt	nt	nt	i	nt	nt	nt	nt	nt
Cc1ccc(Nc2nc(CSc3nnc(-c4cccnc4)n3-c3ccccc3C)cs2)cc1	i	1.2	-14	i	-9.9*	i	i	i	i
COC(=O)c1ccccc1NC(=O)C1CCCN(S(=O)(=O)c2ccc(F)cc2)C1 (stereo not drawn)	i	1.4	-1	i	i	i	i	i	i
CCOC(=O)CC(NCc1ccc(OC)c(OCC)c1)c1ccc(C)cc1 (stereo not drawn)	i	0.01	-8	i	i	i	i	i	i
CCOC(=O)C(=O)NC1CC=CCC1c1ccc2c(c1)OCO2 (stereo not drawn)	nt	nt	nt	i	nt	nt	nt	nt	nt
COc1cccc(OC)c1OCCCCc1c(C)n[nH]c1C	i	-1.7	1	i	i	i	nt	nt	nt

Source: PubChem BioAssay (Johns Hopkins Ion Channel Center)
